Each structure is given as a SMILES string.

The subject of one test is HepG2. As to the kind of experiment: In vitro inhibitory concentration against human hepatocellular carcinoma HepG-2 cells in the presence of vinblastine sulfate salt. The test is classed as functional, cell-based. Put shortly: (§1)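 Cultured in DMEM with 10% FBS, 1% L-glutamine and 1% penicillin/streptomycin at 37 °C in 5% CO2. After 24 h attachment at 2–5 × 10^4 cells/well, cells were treated 48 h with serial dilutions at final 0.25–50 in DMSO-containing medium, six replicates. Survival measured by SRB staining of TCA-fixed cells at 564 nm against untreated control. IC50 from dose–response curves; three experiments, mean ± SD.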

The next test relates to Caco-2. As to the kind of experiment: In vitro inhibitory concentration against human colorectal adenocarcinoma Caco-2 cells in the presence of vinblastine sulfate salt. The test is classed as functional, cell-based. Summed up:
as §1

The test system of another test is COR-L23. The test is described as follows: In vitro inhibitory concentration against human carcinoma COR-L23 cells in the presence of vinblastine sulfate salt. The test is classed as functional, cell-based. Summed up:
(§2)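 Cell lines grown in RPMI 1640 with 10% FBS, 1% L-glutamine and 1% penicillin/streptomycin at 37 °C in 5% CO2. Seeded at 2–5 × 10^4 cells/well and left 24 h, then exposed 48 h to serial dilutions at final 0.25–50 (DMSO vehicle), six replicates. Cells fixed with cold TCA, stained with SRB, and read at 564 nm. IC50 taken from % inhibition curves, three experiments, mean ± SD.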

The next test has as its system MRC5. The test is described as follows: In vitro inhibitory concentration against human fetal lung MRC-5 cell line in the presence of vinblastine sulfate salt. The test is classed as functional, cell-based. Put shortly: as §1
Another test relates to ACHN. The test is described as follows: In vitro inhibitory concentration against renal adenocarcinoma cell line (ACHN) in the presence of taxol. The test is classed as functional, cell-based. Particulars: Homo sapiens. Put shortly: as §2
Test [1] is described as follows: In vitro inhibitory concentration against human amelanotic melanoma cell line (C32) in the presence of vinblastine sulfate salt. The test is classed as functional. Put shortly:
as §2

As for `COc1ccc(-c2cc(=O)c3c(O)c(OC)c(O[C@@H]4OC(CO[C@@H]5OC(C)[C@H](O)[C@H](O)C5OC(C)=O)[C@@H](O)[C@H](O)C4O)cc3o2)cc1` (some centres undefined) [ISOLINARIIN A], the IC50 is 16.4 µM in the test on HepG2; 8.54 µM with Caco-2; 6.68 µM in the test on COR-L23; over 75.3 µM in the test with MRC5; 14 µM in the test on ACHN; 11.8 µM in test [1].
Regarding `COc1ccc(-c2cc(=O)c3c(O)c(OC)c(O)cc3o2)cc1` [PECTOLINARIGENIN], the IC50 is over 159 µM in the test with MRC5 and 7.02 µM in test [1].
Consider `COc1ccc(-c2cc(=O)c3c(O)c(OC)c(O[C@@H]4O[C@H](CO[C@@H]5O[C@@H](C)[C@H](O)[C@@H](O)[C@H]5O)[C@@H](O)[C@H](O)[C@H]4O)cc3o2)cc1` [PECTOLINARIN], for which the half-inhibitory concentration (IC50) in the test with HepG2 is 14.1 µM; in the test with MRC5, over 80.3 µM; in test [1], 7.17 µM.
As for `C[C@]12O[C@H]1[C@@H](O)[C@]1(O)C=CO[C@@H](O[C@@H]3O[C@H](CO)[C@@H](O)[C@H](O)[C@H]3O)[C@@H]12` [ANTIRRHINOSIDE], the half-maximal inhibitory concentration (IC50) (with HepG2; with Caco-2; in the test with COR-L23; in the test with MRC5; with ACHN; in test [1]) was over 138 µM in each case.
In the case of `COc1ccc(-c2cc(=O)c3c(O)c(OC)c(O[C@@H]4OC(CO[C@@H]5OC(C)[C@H](OC(C)=O)[C@H](O)C5O)[C@@H](O)C(O)[C@@H]4O)cc3o2)cc1` (some centres undefined), the half-maximal inhibitory concentration (IC50) in the test on HepG2 was 23.2 µM; in the test on Caco-2, 8.01 µM; with COR-L23, 5.17 µM; in the test with MRC5, over 75.3 µM; in the test on ACHN, 11.2 µM; in test [1] it was 12.6 µM.
Turning to `COc1ccc(-c2cc(=O)c3c(O)c(OC)c(O[C@@H]4OC(CO[C@@H]5OC(C)[C@H](O)[C@H](OC(C)=O)C5O)[C@@H](O)[C@H](O)C4O)cc3o2)cc1` (some centres undefined), the IC50 in the test on HepG2 is 10.9 µM; with Caco-2, 14 µM; with COR-L23, 10.4 µM; in the test on MRC5, over 75.3 µM; in the test on ACHN, 16.9 µM; in test [1], 21.5 µM.

These data come from ChEMBL document CHEMBL1143463, “Potential antitumor agents: flavones and their derivatives from Linaria reflexa Desf” (Bioorg Med Chem Lett, 2005).
